{"data": "Results from different studies", "target": "RAC-beta serine/threonine-protein kinase (AKT2, Homo sapiens, UniProt P31751)", "note": "Lines come from different studies, so protocols differ."}
{"Compound": "CN(C)CC#Cc1ccc(OCCCc2sc(N3CCc4cccc(C(=O)Nc5nc6ccccc6s5)c4C3)nc2C(=O)O)c(F)c1", "assay": "cell-free assay, competition with immobilised ligand", "conditions": "1 µM", "remaining binding": "100%"}
{"Compound": "C[C@@H]1CCN(c2nccc(-c3cnn4ncccc34)n2)C1", "assay": "binding", "conditions": "1 µM", "remaining binding": "93%"}
{"Compound": "O=C(c1ccc(Nc2ncc(Cl)c(-c3cc4ccccc4s3)n2)cc1)N1CCC(N2CCCC2)CC1", "assay": "binding, competition with immobilised ligand", "conditions": "1 µM", "remaining binding": "88%"}
{"Compound": "Cc1cnn2ncc(-c3ccnc(N(C)C)n3)c2c1", "assay": "binding", "conditions": "1 µM", "remaining binding": "100%"}
{"Compound": "CCS(=O)(=O)c1cc2cc(C[C@@](O)(CC(C)(C)c3ccc(F)cc3C(N)=O)C(F)(F)F)[nH]c2cn1", "assay": "cell-free assay, competition with immobilised ligand", "conditions": "1 µM", "remaining binding": "93%"}
{"Compound": "CNC(=O)[C@@H]1CC[C@@H](n2c(-c3ccc4cnccc4c3)nc3ccc(C(=O)NCc4cccc(C(N)=O)c4)cc32)C1", "assay": "binding, competition with immobilised ligand", "conditions": "1 µM", "remaining binding": "100%"}
{"Compound": "CN(C)c1nccc(-c2cnc3ncccn23)n1", "assay": "binding", "conditions": "1 µM", "remaining binding": "88%"}
{"Compound": "O=C(NCC1CCOCC1)c1n[nH]cc1NC(=O)c1c(F)cccc1F", "assay": "binding, competition with immobilised ligand", "conditions": "1 µM", "remaining binding": "100%"}
{"Compound": "O=C(c1ccc(Nc2nccc(-c3cc4ccccc4s3)n2)cc1)N1CCC(N2CCCC2)CC1", "assay": "binding, competition with immobilised ligand", "conditions": "1 µM", "remaining binding": "100%"}
{"Compound": "CC1CCCN1c1nccc(-c2cnn3ncccc23)n1 (stereo not drawn)", "assay": "binding", "conditions": "1 µM", "remaining binding": "100%"}
{"Compound": "COc1ncc2cc3ccccc3nc2c1C#N", "assay": "cell-free assay, competition with immobilised ligand", "conditions": "5 µM", "remaining binding": "95%"}
{"Compound": "c1cnn2ncc(-c3ccnc(N4CCC45COC5)n3)c2c1", "assay": "binding", "conditions": "1 µM", "remaining binding": "96%"}
{"Compound": "C[C@@H]1CN(c2ccc3ncc(-c4ccc5[nH]nc(C6CC6)c5c4)n3n2)C[C@H](C)O1", "assay": "binding, competition with immobilised ligand", "conditions": "0.5 µM", "remaining binding": "97%"}
{"Compound": "O=C(O)[C@@H]1[C@@H](Cn2nnc3ccccc3c2=O)CC[C@H]1C(=O)c1ccc(OCCC2CCOCC2)cc1", "assay": "cell-free assay, competition with immobilised ligand", "conditions": "1 µM", "remaining binding": "100%"}
{"Compound": "CCN1CCN(Cc2ccc(C(=O)Nc3ccc(C)c(Oc4ccc5c(c4)CC(=O)N5)c3)cc2C(F)(F)F)CC1", "assay": "binding, competition with immobilised ligand", "conditions": "1 µM", "remaining binding": "100%"}
{"Compound": "C=CC(=O)N1CCC(C(=O)NCC(=O)N2CCN(c3nc(-c4cnc(N)nc4C(F)F)nc(N4CCOCC4)n3)CC2)CC1", "assay": "binding, competition with immobilised ligand", "conditions": "1 µM", "remaining binding": "100%"}
{"Compound": "CN(C)c1ncnc(-c2ccc3nc(Nc4cc(CN5CCN(C(=O)CC(F)(F)F)CC5)ccn4)[nH]c3c2)c1Cl", "assay": "cell-free assay, competition with immobilised ligand", "conditions": "1 µM", "remaining binding": "95%"}
{"Compound": "CC(C)(C)c1ccc(-c2nc(CBr)nn2-c2cccc(O)c2)cc1", "assay": "cell-free assay, competition with immobilised ligand", "conditions": "10 µM", "remaining binding": "70%"}
{"Compound": "Cc1c(NC(=O)c2cc(C(N)=O)nc3cc(F)ccc23)c(C(F)(F)F)nn1Cc1ccc(C#N)cc1", "assay": "cell-free assay, competition with immobilised ligand", "conditions": "1 µM", "remaining binding": "98%"}
{"Compound": "Cc1cnc(Nc2ccc(C(=O)N3CCC(N4CCCC4)CC3)cc2)nc1-c1cc2ccccc2s1", "assay": "binding, competition with immobilised ligand", "conditions": "1 µM", "remaining binding": "83%"}
{"Compound": "CC(C)CC(=O)N1CCc2nc(-c3ccc(Br)cc3)nc(N(C)Cc3ccccc3)c2C1", "assay": "cell-free assay, competition with immobilised ligand", "conditions": "0.1 µM", "remaining binding": "100%"}
{"Compound": "COc1ccnn2ncc(-c3ccnc(N(C)C)n3)c12", "assay": "binding", "conditions": "1 µM", "remaining binding": "100%"}
{"Compound": "Cc1c[nH]c2nccc(Oc3c(F)cc(Nc4cc(Cl)nc(N)n4)cc3F)c12", "assay": "cell-free assay, competition with immobilised ligand", "conditions": "0.1 µM", "remaining binding": "98%"}
{"Compound": "N[C@H]1CCN(c2nccc(-c3cnn4ncccc34)n2)C1", "assay": "binding", "conditions": "1 µM", "remaining binding": "100%"}
